According to ChEMBL document CHEMBL1126988, “Quinolone antibacterials containing the new 7-[3-(1-aminoethyl)-1- pyrrolidinyl] side chain: the effects of the 1-aminoethyl moiety and its stereochemical configurations on potency and in vivo efficacy” (J Med Chem, 1993):
≈ marks a conversion by molar mass, not a printed value.

Experiments:
Format in all cases: functional
[1] = test system: Streptococcus pneumoniae; experiment: Minimum inhibitory concentration was evaluated in vitro against Streptococcus pneumoniae SV-1
Summary of the method: (§1)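 Standard microtitration broth assay against a panel of 10 Gram-positive and Gram-negative organisms. MIC read in µg/mL and averaged over multiple experiments.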

[2] = test system: Providencia rettgeri; experiment: Minimum inhibitory concentration was evaluated in vitro against Providencia rettgeri M1771; summary of the method: as §1
[3] = test system: Staphylococcus aureus; experiment: Minimum inhibitory concentration was evaluated in vitro against Staphylococcus aureus UC 76; summary of the method: as §1
[4] = test system: Staphylococcus aureus; experiment: Minimum inhibitory concentration was evaluated in vitro against Staphylococcus aureus H 228; summary of the method: as §1
[5] = test system: Streptococcus pyogenes; experiment: Compounds were evaluated in vivo for antibacterial activity for mouse protection against Streptococcus pyogenes C 203 after oral administration; conditions: for ED50: Streptococcus pyogenes, C 203, po, read-out: PD50
[6] = test system: Klebsiella pneumoniae; experiment: Minimum inhibitory concentration was evaluated in vitro against Klebsiella pneumoniae MGH2; summary of the method: as §1
[7] = test system: Streptococcus pyogenes; experiment: Minimum inhibitory concentration was evaluated in vitro against Streptococcus pyogenes C 203; summary of the method: as §1
[8] = test system: Pseudomonas aeruginosa; experiment: Minimum inhibitory concentration was evaluated in vitro against Pseudomonas aeruginosa UI-18; summary of the method: as §1
[9] = test system: Escherichia coli; experiment: Antibacterial activity in vitro against Escherichia coli Vogel; summary of the method: as §1
[10] = test system: Streptococcus pyogenes; experiment: Antibacterial activity measured as mouse protection against Streptococcus pyogenes C 203 after subcutaneous administration; conditions: for ED50: Streptococcus pyogenes, C 203, sc, read-out: PD50
[11] = test system: Enterobacter cloacae; experiment: Minimum inhibitory concentration in vitro against Enterobacter cloacae MA 2646
[12] = test system: Enterococcus faecalis; experiment: Minimum inhibitory concentration was evaluated in vitro against Enterococcus faecalis MGH-2; summary of the method: as §1
[13] = Providencia rettgeri, read-out: MIC
[14] = Staphylococcus aureus, read-out: MIC
[15] = Klebsiella pneumoniae, read-out: MIC
[16] = Streptococcus pyogenes, read-out: MIC
[17] = Pseudomonas aeruginosa, read-out: MIC
[18] = Escherichia coli, read-out: MIC
[19] = Enterobacter cloacae, read-out: MIC
[20] = Enterococcus faecalis, read-out: MIC
[21] = Streptococcus pneumoniae, read-out: MIC

CN[C@H](C)[C@H]1CCN(c2cc3c(cc2F)c(=O)c(C(=O)O)cn3C2CC2)C1 gave an MIC [1] of 0.2 mg/L (≈ 0.536 µM), an MIC [2, 13] of 0.8 mg/L (≈ 2.14 µM) and an MIC [3, 14] of 0.05 mg/L (≈ 0.134 µM). For the same compound, the MIC [4, 14] was 0.4 mg/L (≈ 1.07 µM), the PD50 [5] was 82 mg/kg and the MIC [6, 15] was 0.4 mg/L (≈ 1.07 µM). It also gave an MIC [7, 16] of 0.1 mg/L (≈ 0.268 µM), an MIC [8, 17] of 3.1 mg/L (≈ 8.3 µM) and an MIC [9, 18] of 0.2 mg/L (≈ 0.536 µM). It also gave a PD50 [10] of 7 mg/kg, an MIC [11, 19] of 0.2 mg/L (≈ 0.536 µM) and an MIC [12, 20] of 0.2 mg/L (≈ 0.536 µM).

Work on CCN[C@H](C)[C@@H]1CCN(c2nc3c(cc2F)c(=O)c(C(=O)O)cn3-c2ccc(F)cc2F)C1 yielded an MIC [1, 21] of 0.2 mg/L (≈ 0.434 µM), an MIC [2, 13] of 3.1 mg/L (≈ 6.73 µM) and an MIC [3, 14] of 0.05 mg/L (≈ 0.109 µM). It also gave an MIC [4, 14] of 0.2 mg/L (≈ 0.434 µM), an ED50 [5] of 10 mg/kg and an MIC [6, 15] of 1.6 mg/L (≈ 3.47 µM). The MIC [7, 16] was 0.2 mg/L (≈ 0.434 µM), the MIC [8, 17] was 3.1 mg/L (≈ 6.73 µM) and the MIC [9, 18] was 0.8 mg/L (≈ 1.74 µM). It also gave an ED50 [10] of 6 mg/kg, an MIC [11, 19] of 0.8 mg/L (≈ 1.74 µM) and an MIC [12, 20] of 0.4 mg/L (≈ 0.869 µM).

Compound CN[C@@H](C)[C@H]1CCN(c2cc3c(cc2F)c(=O)c(C(=O)O)cn3C2CC2)C1 has an MIC [1, 21] of 0.4 mg/L (≈ 1.07 µM), an MIC [2, 13] of 3.1 mg/L (≈ 8.3 µM) and an MIC [3, 14] of 0.2 mg/L (≈ 0.536 µM). The MIC [4, 14] was 1.6 mg/L (≈ 4.28 µM), the MIC [6, 15] was 0.8 mg/L (≈ 2.14 µM) and the MIC [7, 16] was 0.4 mg/L (≈ 1.07 µM). For the same compound, the MIC [8, 17] was 6.3 mg/L (≈ 16.9 µM), the MIC [9, 18] was 0.4 mg/L (≈ 1.07 µM) and the MIC [11, 19] was 0.4 mg/L (≈ 1.07 µM). It also gave an MIC [12, 20] of 0.8 mg/L (≈ 2.14 µM).

For CCN[C@@H](C)[C@@H]1CCN(c2c(F)c(N)c3c(=O)c(C(=O)O)cn(C4CC4)c3c2F)C1 (stereo in doubt; 32H-S,R), the MIC [1] was 0.013 mg/L (≈ 0.0309 µM), the MIC [2] was 0.4 mg/L (≈ 0.951 µM) and the MIC [3] was 0.003 mg/L (≈ 0.00714 µM). The MIC [4] was 0.013 mg/L (≈ 0.0309 µM), the PD50 [5] was 6 mg/kg and the MIC [6] was 0.1 mg/L (≈ 0.238 µM). It also gave an MIC [7] of 0.013 mg/L (≈ 0.0309 µM), an MIC [8] of 0.8 mg/L (≈ 1.9 µM) and an MIC [9] of 0.1 mg/L (≈ 0.238 µM). For the same compound, the PD50 [10] was 3 mg/kg, the MIC [11] was 0.1 mg/L (≈ 0.238 µM) and the MIC [12] was 0.025 mg/L (≈ 0.0595 µM).

Compound C[C@H](N)[C@H]1CCN(c2c(F)c(N)c3c(=O)c(C(=O)O)cn(C4CC4)c3c2F)C1 (stereo in doubt; 32F-S,R) has an MIC [1] of 0.013 mg/L (≈ 0.0331 µM), an MIC [2] of 0.2 mg/L (≈ 0.51 µM) and an MIC [3] of 0.006 mg/L (≈ 0.0153 µM). It also gave an MIC [4] of 0.025 mg/L (≈ 0.0637 µM), a PD50 [5] of 14 mg/kg and an MIC [6] of 0.1 mg/L (≈ 0.255 µM). The MIC [7] was 0.013 mg/L (≈ 0.0331 µM), the MIC [8] was 0.8 mg/L (≈ 2.04 µM) and the MIC [9] was 0.05 mg/L (≈ 0.127 µM). For the same compound, the PD50 [10] was 4 mg/kg, the MIC [11] was 0.1 mg/L (≈ 0.255 µM) and the MIC [12] was 0.05 mg/L (≈ 0.127 µM).

CC(N)C1CCN(c2cc3c(c(N)c2F)c(=O)c(C(=O)O)cn3C2CC2)C1 (mixture of isomers) was tested, and the MIC [1, 21] was 0.003 mg/L, the MIC [2, 13] was 0.1 mg/L and the MIC [3, 14] was 0.003 mg/L. For the same compound, the MIC [4, 14] was 0.05 mg/L, the ED50 [5] was 18 mg/kg and the MIC [6, 15] was 0.05 mg/L. It also gave an MIC [7, 16] of 0.003 mg/L, an MIC [8, 17] of 0.4 mg/L and an MIC [9, 18] of 0.025 mg/L. It also gave an ED50 [10] of 4 mg/kg, an MIC [11, 19] of 0.025 mg/L and an MIC [12, 20] of 0.013 mg/L.

In the case of CN[C@H](C)[C@@H]1CCN(c2c(F)cc3c(=O)c(C(=O)O)cn(C4CC4)c3c2C(F)(F)F)C1, the MIC [1, 21] is reported as 0.05 mg/L (≈ 0.113 µM), the MIC [2, 13] is reported as 3.1 mg/L (≈ 7.02 µM) and the MIC [3, 14] is reported as 0.025 mg/L (≈ 0.0566 µM). For the same compound, the MIC [4, 14] was 0.05 mg/L (≈ 0.113 µM), the ED50 [5] was 3 mg/kg and the MIC [6, 15] was 1.6 mg/L (≈ 3.62 µM). It also gave an MIC [7, 16] of 0.05 mg/L (≈ 0.113 µM), an MIC [8, 17] of 6.3 mg/L (≈ 14.3 µM) and an MIC [9, 18] of 0.2 mg/L (≈ 0.453 µM). For the same compound, the ED50 [10] was 2 mg/kg, the MIC [11, 19] was 0.4 mg/L (≈ 0.906 µM) and the MIC [12, 20] was 0.1 mg/L (≈ 0.227 µM).

In the case of CCN[C@@H](C)[C@@H]1CCN(c2c(F)c(N)c3c(=O)c(C(=O)O)cn(C4CC4)c3c2F)C1 (stereo in doubt; 32H-S,S), the MIC [1] is reported as 0.05 mg/L (≈ 0.119 µM), the MIC [2] is reported as 1.6 mg/L (≈ 3.81 µM) and the MIC [3] is reported as 0.05 mg/L (≈ 0.119 µM). For the same compound, the MIC [4] was 0.1 mg/L (≈ 0.238 µM), the PD50 [5] was 13 mg/kg and the MIC [6] was 0.4 mg/L (≈ 0.951 µM). The MIC [7] was 0.2 mg/L (≈ 0.476 µM), the MIC [8] was 3.1 mg/L (≈ 7.37 µM) and the MIC [9, 18] was 0.2 mg/L (≈ 0.476 µM). The PD50 [10] was 9 mg/kg, the MIC [11] was 0.4 mg/L (≈ 0.951 µM) and the MIC [12] was 0.2 mg/L (≈ 0.476 µM).

With CCNCC1CCN(c2c(F)cc3c(=O)c(C(=O)O)cn(C4CC4)c3c2OC)C1 (centres undefined) the MIC [1, 21] was 0.013 mg/L (≈ 0.0322 µM), the MIC [2, 13] was 0.4 mg/L (≈ 0.991 µM) and the MIC [3, 14] was 0.006 mg/L (≈ 0.0149 µM). The MIC [4, 14] was 0.025 mg/L (≈ 0.062 µM), the ED50 [5] was 4 mg/kg and the MIC [6, 15] was 0.2 mg/L (≈ 0.496 µM). The MIC [7, 16] was 0.013 mg/L (≈ 0.0322 µM), the MIC [8, 17] was 1.6 mg/L (≈ 3.97 µM) and the MIC [9, 18] was 0.1 mg/L (≈ 0.248 µM). For the same compound, the ED50 [10] was 0.4 mg/kg, the MIC [11, 19] was 0.1 mg/L (≈ 0.248 µM) and the MIC [12, 20] was 0.05 mg/L (≈ 0.124 µM).

COc1c(N2CC[C@@H]([C@H](C)N)C2)c(F)cc2c(=O)c(C(=O)O)cn(C3CC3)c12 showed an MIC [1, 21] of 0.025 mg/L (≈ 0.0642 µM), an MIC [2, 13] of 0.4 mg/L (≈ 1.03 µM) and an MIC [3, 14] of 0.013 mg/L (≈ 0.0334 µM). It also gave an MIC [4, 14] of 0.05 mg/L (≈ 0.128 µM), an MIC [6, 15] of 0.4 mg/L (≈ 1.03 µM) and an MIC [7, 16] of 0.025 mg/L (≈ 0.0642 µM). For the same compound, the MIC [8, 17] was 1.6 mg/L (≈ 4.11 µM), the MIC [9, 18] was 0.4 mg/L (≈ 1.03 µM) and the ED50 [10] was 6 mg/kg. It also gave an MIC [11, 19] of 0.8 mg/L (≈ 2.05 µM) and an MIC [12, 20] of 0.05 mg/L (≈ 0.128 µM).

For CN[C@@H](C)[C@@H]1CCN(c2nc3c(cc2F)c(=O)c(C(=O)O)cn3C2CC2)C1, the MIC [1] was 0.1 mg/L (≈ 0.267 µM), the MIC [2] was 0.8 mg/L (≈ 2.14 µM) and the MIC [3] was 0.05 mg/L (≈ 0.134 µM). The MIC [4] was 0.2 mg/L (≈ 0.534 µM), the PD50 [5] was 11 mg/kg and the MIC [6] was 0.2 mg/L (≈ 0.534 µM). The MIC [7] was 0.1 mg/L (≈ 0.267 µM), the MIC [8] was 1.6 mg/L (≈ 4.27 µM) and the MIC [9] was 0.1 mg/L (≈ 0.267 µM). For the same compound, the PD50 [10] was 5 mg/kg, the MIC [11] was 0.1 mg/L (≈ 0.267 µM) and the MIC [12] was 0.2 mg/L (≈ 0.534 µM).
